This is an account of results in ChEMBL document CHEMBL5107963, “Design, synthesis and anti-mycobacterial evaluation of imidazo[1,2-a]pyridine analogues” (RSC Med Chem, 2022).

Converted amounts (≈) assume the structure as drawn. Where only a bound is given, the exact number is not on record here.

The subject of this assay is Mycobacterium tuberculosis. Nature of the assay: Anti-mycobacterial activity against Mycobacterium tuberculosis H37Rv incubated for 5 days by alamar blue assay. Format: functional. Particulars: 120 h, time 5 day. The gist of the method:
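Inoculum from Löwenstein-Jensen culture suspended in Middlebrook 7H9 broth with 0.2% glycerol and 10% OADC, diluted 1:20. Compounds serially diluted in 7H9, final 100 to 0.4 µg/ml. Sealed plates incubated 37°C for 5 days, then Alamar Blue/10% Tween 80 (1:1) added for 24 h. Blue = no growth, pink = growth; MIC is lowest concentration preventing blue-to-pink change.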
In general terms: Resazurin is reduced to fluorescent resorufin, in cell work by metabolically active cells.
`COc1ccc(-c2cn3cc(C4=CCN(S(=O)(=O)C5CCCC5)CC4)ccc3n2)cc1OC` yielded a minimum inhibitory concentration (MIC) of 25 µg/mL (≈ 53.5 µM).

Take `COc1ccc(-c2cn3cc(C4=CCN(C(=O)C5CCCCC5)CC4)ccc3n2)cc1OC`: the MIC turned out to be 50 µg/mL (≈ 112 µM).

For `COc1ccc(-c2cn3cc(C4=CCN(C(=O)c5cccc(F)c5)CC4)ccc3n2)cc1OC`, inhibition of growth (MIC) required 50 µg/mL (≈ 109 µM).

In turn, `COc1ccc(-c2cn3cc(C4=CCN(C(=O)C5CC5)CC4)ccc3n2)cc1OC` had a minimum inhibitory concentration (MIC) of 50 µg/mL (≈ 124 µM).

`COc1ccc(-c2cn3cc(C4=CCN(S(=O)(=O)c5ccc(C(F)(F)F)cc5)CC4)ccc3n2)cc1OC` came in with an MIC of 6.25 µg/mL (≈ 11.5 µM).

In turn, `COc1ccc(-c2cn3cc(C4=CCN(S(=O)(=O)c5ccc(C)cc5)CC4)ccc3n2)cc1OC` registered an MIC of 25 µg/mL (≈ 51.1 µM).

The compound `COc1ccc(-c2cn3cc(C4=CCN(C(=O)c5ccc(F)cc5)CC4)ccc3n2)cc1OC` yielded a minimum inhibitory concentration (MIC) of 25 µg/mL (≈ 54.6 µM).

For the compound `COc1ccc(-c2cn3cc(C4=CCN(S(=O)(=O)c5ccccc5)CC4)ccc3n2)cc1OC`, it took 25 µg/mL (≈ 52.6 µM) to inhibit growth (MIC).

The compound `COc1ccc(-c2cn3cc(C4=CCN(C(=O)c5cocn5)CC4)ccc3n2)cc1OC` gave an MIC of 50 µg/mL (≈ 116 µM).

The compound `COc1ccc(-c2cn3cc(C4=CCN(C(=O)c5cccc(C(F)(F)F)c5)CC4)ccc3n2)cc1OC` showed a minimum inhibitory concentration (MIC) of 12.5 µg/mL (≈ 24.6 µM).

Compound `COc1ccc(-c2cn3cc(C4=CCN(C(=O)c5ccco5)CC4)ccc3n2)cc1OC` came in with a minimum inhibitory concentration (MIC) of 50 µg/mL (≈ 116 µM).

`COc1ccc(-c2cn3cc(C4=CCN(S(=O)(=O)C5CC5)CC4)ccc3n2)cc1OC` showed an MIC of 12.5 µg/mL (≈ 28.4 µM).

Turning to `COc1ccc(-c2cn3cc(C4=CCN(S(=O)(=O)c5ccc(C(C)=O)cc5)CC4)ccc3n2)cc1OC`, the minimal inhibitory concentration (MIC) is 6.25 µg/mL (≈ 12.1 µM).

Regarding `COc1ccc(-c2cn3cc(C4=CCN(C(=O)c5ccccn5)CC4)ccc3n2)cc1OC`, the MIC was found to be 100 µg/mL (≈ 227 µM).

In turn, `COc1ccc(-c2cn3cc(C4=CCN(S(=O)(=O)c5ccc(Cl)s5)CC4)ccc3n2)cc1OC` came in with an MIC of 6.25 µg/mL (≈ 12.1 µM).

Turning to `COc1ccc(-c2cn3cc(C4=CCN(C(=O)c5cccs5)CC4)ccc3n2)cc1OC`, the lowest concentration to inhibit growth (MIC) was 25 µg/mL (≈ 56.1 µM).

In turn, `COc1ccc(-c2cn3cc(C4=CCN(C(C)=O)CC4)ccc3n2)cc1OC` had an MIC of over 100 µg/mL.

For `COc1ccc(-c2cn3cc(C4=CCN(S(=O)(=O)c5ccc(Cl)cc5)CC4)ccc3n2)cc1OC`, the minimal inhibitory concentration (MIC) was 6.25 µg/mL (≈ 12.3 µM).

For `COc1ccc(-c2cn3cc(C4=CCN(C(=O)COCc5ccccc5)CC4)ccc3n2)cc1OC`, the lowest concentration to inhibit growth (MIC) was 50 µg/mL (≈ 103 µM).

Turning to `COc1ccc(-c2cn3cc(C4=CCN(S(=O)(=O)c5ccc(Br)cc5)CC4)ccc3n2)cc1OC`, the MIC was found to be 6.25 µg/mL (≈ 11.3 µM).

Compound `COc1ccc(-c2cn3cc(C4=CCN(S(=O)(=O)c5ccc(C(C)(C)C)cc5)CC4)ccc3n2)cc1OC` returned an MIC of 6.25 µg/mL (≈ 11.8 µM).

On to `COc1ccc(-c2cn3cc(C4=CCN(S(=O)(=O)c5ccc(Br)s5)CC4)ccc3n2)cc1OC`, for which 3.12 µg/mL (≈ 5.58 µM) was the least that counted as inhibitory (MIC).

Turning to `COc1ccc(-c2cn3cc(C4=CCN(S(=O)(=O)c5ccc(F)cc5)CC4)ccc3n2)cc1OC`, 6.25 µg/mL (≈ 12.7 µM) was the least that counted as inhibitory (MIC).

`CCS(=O)(=O)N1CC=C(c2ccc3nc(-c4ccc(OC)c(OC)c4)cn3c2)CC1` showed a minimal inhibitory concentration (MIC) of 12.5 µg/mL (≈ 29.2 µM).

`CCCS(=O)(=O)N1CC=C(c2ccc3nc(-c4ccc(OC)c(OC)c4)cn3c2)CC1` showed a minimal inhibitory concentration (MIC) of 12.5 µg/mL (≈ 28.3 µM).

With `COc1ccc(-c2cn3cc(C4=CCN(S(=O)(=O)C5CCCCC5)CC4)ccc3n2)cc1OC`, the lowest concentration to inhibit growth (MIC) was 25 µg/mL (≈ 51.9 µM).

Turning to `COc1ccc(-c2cn3cc(C4=CCN(S(=O)(=O)c5ccc([N+](=O)[O-])cc5)CC4)ccc3n2)cc1OC`, the minimal inhibitory concentration (MIC) came out at 6.25 µg/mL (≈ 12 µM).

In the case of `COc1ccc(-c2cn3cc(C4=CCN(C(=O)c5ccccc5F)CC4)ccc3n2)cc1OC`, the minimal inhibitory concentration (MIC) was determined as 6.25 µg/mL (≈ 13.7 µM).

`COc1ccc(-c2cn3cc(C4=CCN(C(=O)C(C)(C)C)CC4)ccc3n2)cc1OC` gave an MIC of 100 µg/mL (≈ 238 µM).

Consider `Nc1ccc(C(=O)O)c(O)c1` [AMINOSALICYLIC ACID], for which the MIC is 12.5 µg/mL (≈ 81.6 µM).

The compound `CC[C@@H](CO)NCCN[C@@H](CC)CO` [ETHAMBUTOL] came in with a minimum inhibitory concentration (MIC) of 6.25 µg/mL (≈ 30.6 µM).

Broadly, the MIC is the smallest concentration in the dilution series that meets the test's criterion for growth inhibition.
